Tests used:
[1] = Binding affinity ratio towards sigma receptor compared to the 5-hydroxytryptamine 1A receptor
[2] = target: T1, Muscarinic acetylcholine receptor M1 (Rattus norvegicus, UniProt P08482); experiment: In vitro binding affinity towards Muscarinic acetylcholine receptor M1 by displacing [3H]- telenzepine from rat brain membrane
T1 sequence (P08482 whole entry): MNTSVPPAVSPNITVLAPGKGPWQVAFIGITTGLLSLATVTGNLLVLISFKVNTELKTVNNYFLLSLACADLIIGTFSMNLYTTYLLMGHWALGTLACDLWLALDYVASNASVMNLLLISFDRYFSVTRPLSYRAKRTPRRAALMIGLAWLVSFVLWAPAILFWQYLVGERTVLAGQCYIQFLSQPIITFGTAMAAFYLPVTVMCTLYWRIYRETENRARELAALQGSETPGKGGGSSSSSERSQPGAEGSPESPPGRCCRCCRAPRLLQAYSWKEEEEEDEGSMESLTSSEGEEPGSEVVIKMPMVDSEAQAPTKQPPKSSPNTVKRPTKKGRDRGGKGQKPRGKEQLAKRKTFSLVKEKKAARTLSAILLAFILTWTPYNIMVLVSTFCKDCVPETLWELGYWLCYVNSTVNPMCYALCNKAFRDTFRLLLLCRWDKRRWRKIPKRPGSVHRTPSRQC

D(2) dopamine receptor = D(2) dopamine receptor (Rattus norvegicus, UniProt P61169); experiment: Displacement of [3H]- raclopride from rat striatum Dopamine receptor D2
[3] = target: T2, Sigma non-opioid intracellular receptor 1 (Homo sapiens, UniProt Q99720); experiment: In vitro binding affinity for Sigma opioid receptor by displacement of [3H]DTG
Histamine H1 receptor = Histamine H1 receptor (Rattus norvegicus, UniProt P31390); experiment: Displacement of [3H]- pyrilamine from rat brain membrane Histamine H1 receptor
[4] = target: T3, 5-hydroxytryptamine receptor 1A (Rattus norvegicus, UniProt P19327); experiment: Displacement of […] membrane 5-hydroxytryptamine 1A receptor
T3 sequence (P19327 whole entry): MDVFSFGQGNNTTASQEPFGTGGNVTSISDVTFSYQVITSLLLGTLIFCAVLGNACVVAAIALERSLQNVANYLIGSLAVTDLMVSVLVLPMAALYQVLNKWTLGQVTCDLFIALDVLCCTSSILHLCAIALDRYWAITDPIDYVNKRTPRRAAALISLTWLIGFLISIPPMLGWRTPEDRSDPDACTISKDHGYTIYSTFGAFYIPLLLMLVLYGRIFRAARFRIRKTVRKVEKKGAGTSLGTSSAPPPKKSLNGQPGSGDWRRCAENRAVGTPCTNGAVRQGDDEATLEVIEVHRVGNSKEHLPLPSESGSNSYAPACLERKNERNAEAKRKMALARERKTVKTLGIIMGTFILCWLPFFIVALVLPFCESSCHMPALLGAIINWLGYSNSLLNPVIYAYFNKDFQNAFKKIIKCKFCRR
Procedure, shortened: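 Radioligand displacement on rat brain membranes, run by an external laboratory. [3H]prazosin and [3H]ketanserin were used with cortex, and [3H]-8-OH-DPAT with hippocampus.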

[5] = target: T1, Muscarinic acetylcholine receptor M1; experiment: In vitro binding affinity towards Muscarinic acetylcholine receptor M1 by displacing [3H]- telenzepine from rat brain membrane
[6] = target: T2, Sigma non-opioid intracellular receptor 1; experiment: Binding affinity ratio between Sigma opioid receptor type 1 and Sigma opioid receptor type 2
Procedure, shortened: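 Selectivity ratio of σ1 to σ2 affinity, determined only for compounds with high affinity at sigma sites. σ1 affinity was measured with (+)-pentazocine and σ2 affinity with DTG as radioligands.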

Rattus norvegicus = species: Rattus norvegicus; experiment: In vitro binding affinity ratio between Sigma opioid receptor and 5-hydroxytryptamine 1A receptor
[7] = target: T2, Sigma non-opioid intracellular receptor 1; experiment: In vitro binding affinity towards Sigma opioid receptor type 1 by using [3H]- (+)-pentazocine as radioligand
Sigma 2 receptor = experiment: In vitro binding affinity towards Sigma opioid receptor type 2 by using [3H]- DTG in the presence of 1 uM (+)- pentazocine

Chain of Histamine H1 receptor (P31390 whole entry): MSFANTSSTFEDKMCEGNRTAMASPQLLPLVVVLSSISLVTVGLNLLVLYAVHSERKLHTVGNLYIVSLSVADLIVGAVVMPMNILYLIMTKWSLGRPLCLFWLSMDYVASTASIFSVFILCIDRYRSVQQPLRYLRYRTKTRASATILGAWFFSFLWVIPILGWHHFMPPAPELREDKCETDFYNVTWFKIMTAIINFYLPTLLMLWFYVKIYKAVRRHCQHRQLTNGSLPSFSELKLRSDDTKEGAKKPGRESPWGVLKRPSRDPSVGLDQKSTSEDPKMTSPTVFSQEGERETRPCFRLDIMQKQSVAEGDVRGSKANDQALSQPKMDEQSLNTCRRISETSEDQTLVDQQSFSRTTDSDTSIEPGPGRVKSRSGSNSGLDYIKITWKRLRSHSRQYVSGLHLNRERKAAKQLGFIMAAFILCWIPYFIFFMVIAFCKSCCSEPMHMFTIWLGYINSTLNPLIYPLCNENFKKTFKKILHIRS
Chain of D(2) dopamine receptor (P61169 whole entry): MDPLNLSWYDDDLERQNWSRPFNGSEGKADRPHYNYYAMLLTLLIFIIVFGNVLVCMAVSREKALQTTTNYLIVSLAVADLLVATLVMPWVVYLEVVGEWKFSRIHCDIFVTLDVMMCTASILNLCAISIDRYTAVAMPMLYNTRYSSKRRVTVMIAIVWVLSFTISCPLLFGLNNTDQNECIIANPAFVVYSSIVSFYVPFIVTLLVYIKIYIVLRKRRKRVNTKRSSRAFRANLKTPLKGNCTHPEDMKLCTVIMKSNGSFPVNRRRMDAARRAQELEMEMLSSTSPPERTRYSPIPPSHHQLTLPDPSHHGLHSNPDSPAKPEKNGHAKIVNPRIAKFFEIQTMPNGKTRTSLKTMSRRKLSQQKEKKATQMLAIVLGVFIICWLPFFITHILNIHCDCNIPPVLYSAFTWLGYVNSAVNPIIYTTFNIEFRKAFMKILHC
T2 sequence (Q99720 whole entry): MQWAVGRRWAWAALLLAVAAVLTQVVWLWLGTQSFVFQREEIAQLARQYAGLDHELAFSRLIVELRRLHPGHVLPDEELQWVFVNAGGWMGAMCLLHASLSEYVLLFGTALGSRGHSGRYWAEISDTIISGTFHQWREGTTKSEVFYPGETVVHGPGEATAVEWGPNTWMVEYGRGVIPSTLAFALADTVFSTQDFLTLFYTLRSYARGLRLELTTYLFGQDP

| SMILES | Ratio [1] | Ki [2] [nM] | Ki (D(2) dopamine receptor) [nM] | Ki [3] [nM] | Ki (Histamine H1 receptor) [nM] | Ki [4] [nM] | Ki [5] [nM] | Ratio [6] | Ratio (Rattus norvegicus) | Ki [7] [nM] | Ki (Sigma 2 receptor) [nM] |
| --- | --- | --- | --- | --- | --- | --- | --- | --- | --- | --- | --- |
| Cn1c(=O)sc2cc(CCN3CCC(Cc4ccccc4)CC3)ccc21 | 1.25 | 100 | > 100 | 5 | 3 | 4 |  |  |  |  |  |
| Cn1c(=O)sc2cc(CCCCN3CCC(c4ccccc4)CC3)ccc21 | 0.3 |  | 30 | 3 | 6000 | 10 |  |  |  |  |  |
| Cn1c(=O)sc2cc(CCN3CCN(Cc4ccc(Cl)c(Cl)c4)CC3)ccc21 | 0.17 | 1000 | 200 | 5 | 40 | 30 |  |  |  |  |  |
| Cn1c(=O)sc2cc(CCCCN3CCC(Cc4ccccc4)CC3)ccc21 | 0.17 |  | 100 | 5 | 9 | 30 | 200 |  |  |  |  |
| C[C@@H]1CN(CCc2ccc3c(c2)sc(=O)n3C)C[C@H](C)N1 | < 0.2 | > 10000 | > 10000 | 2000 | 20000 | > 10000 |  |  |  |  |  |
| Cn1c(=O)sc2cc(CCN3CCC(c4ccccc4)CC3)ccc21 |  | 1000 | 1000 | 2 | 20 | 4 |  | 10 | 0.5 | 20 |  |
| Cn1c(=O)sc2cc(CCCCN3CCN(Cc4ccc(Cl)c(Cl)c4)CC3)ccc21 |  | 500 | 100 | 2 | 9 | 300 |  | 70 | 0.006 | 139 |  |
| Cn1c(=O)sc2cc(CCCCN3CCN(Cc4ccc(Cl)cc4Cl)CC3)ccc21 | 0.04 | < 10000 | 100 | 9 | < 100 | 200 |  |  |  |  |  |
| Cn1c(=O)sc2cc(CCCCN3CCN(Cc4ccccc4)CC3)ccc21 |  | 10000 | 10000 | 2 | < 100 | 40 |  |  |  | 37.2 | 2 |
| C[C@@H]1CN(CCCCc2ccc3c(c2)sc(=O)n3C)C[C@H](C)N1 | < 0.001 | > 100000 | > 100000 | 100 | > 100000 | > 100000 |  |  |  |  |  |
| Cn1c(=O)sc2cc(CCN3CCN(Cc4ccccc4)CC3)ccc21 | 0.1 | 500 | > 10000 | 3 | 7 | 30 |  |  |  |  |  |
| Cn1c(=O)sc2cc(CCN3CCN(Cc4ccc(Cl)cc4Cl)CC3)ccc21 | 0.08 |  | 100 | 8 | 10 | 100 |  |  |  |  |  |

Source: ChEMBL document CHEMBL1135280, “Synthesis and pharmacological evaluation of 6-piperidino- and 6-piperazinoalkyl-2(3H)-benzothiazolones as mixed sigma/5-HT(1A) ligands” (Bioorg Med Chem Lett, 2002)
